Data as given in ChEMBL document CHEMBL1817615, “Dimerization of piceatannol by Momordica charantia peroxidase and α-glucosidase inhibitory activity of the biotransformation products” (Bioorg Med Chem, 2011).

Assay: Inhibition of yeast alpha-glucosidase using p-nitrophenyl a-D-glucopyranoside as substrate by spectrophotometry
Parameters: species or system Saccharomyces cerevisiae
How it was run: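 Yeast enzyme at 1 U/mL with 0.01 M p-nitrophenyl α-D-glucopyranoside substrate, in 0.067 M KH₂PO₄–Na₂HPO₄ buffer, pH 6.8. Reaction run at 37 °C for 10 min and inhibition read spectrophotometrically. Method adapted with slight modification from a published procedure.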

IC50 [µM] | SMILES
70.2 | COc1cc(/C=C2/c3cc(O)cc(O)c3[C@H](c3ccc(O)c(OC)c3)[C@H]2c2cc(O)cc(O)c2)ccc1O [GNETULIN]
3.04 | COc1cc([C@H]2Oc3c(O)cc(/C=C/c4cc(O)cc(O)c4)cc3[C@@H]2c2cc(O)cc(O)c2)ccc1O (relative stereo)
20.6 | OC[C@H]1NC[C@H](O)[C@@H](O)[C@@H]1O [DUVOGLUSTAT]
1.13 | Oc1cc(O)cc(/C=C/c2cc(O)c3c(c2)[C@H](c2cc(O)cc(O)c2)[C@@H](c2ccc(O)c(O)c2)O3)c1 (racemic)
69.3 | CC(=O)Oc1cc([C@H]2Oc3ccc(/C=C/c4cc(O)cc(O)c4)cc3O[C@@H]2c2cc(O)cc(O)c2)ccc1O (racemic)
79.1 | Oc1cc(O)c2c(c1)[C@H]1[C@H](c3ccc(O)c(O)c3)c3c(O)cc(O)cc3[C@H]1[C@@H]2c1ccc(O)c(O)c1 [CARAROSINOL D]
131 | CC(=O)Oc1cc([C@@H]2c3c(O)cc(O)cc3[C@H]3[C@H](c4ccc(O)c(OC(C)=O)c4)c4c(O)cc(O)cc4[C@@H]23)ccc1O
109 | COc1cc([C@@H]2c3c(O)cc(O)cc3[C@H]3[C@H](c4ccc(O)c(O)c4)c4c(O)cc(O)cc4[C@@H]23)ccc1O (racemic)
23.2 | Oc1cc(O)cc(/C=C/c2ccc3c(c2)O[C@H](c2cc(O)cc(O)c2)[C@@H](c2ccc(O)c(O)c2)O3)c1 [MAACKIN]
34.3 | Oc1cc(O)cc(/C=C/c2ccc(O)c(O)c2)c1 [PICEATANNOL]
